The text below walks through data of ChEMBL document CHEMBL3046679, “Design, synthesis, and biological activities of arylmethylamine substituted chlorotriazine and methylthiotriazine compounds” (J Agric Food Chem, 2011).

Structures are written as SMILES. Activity calls are given as the source filed them. The rule behind the calls is not given here.

Assay [1] deals with Amaranthus retroflexus. The assay can be described thus: Herbicidal activity against Amaranthus retroflexus assessed as growth inhibition at 1 kg/ha preemergence treatment by glasshouse test. In kind it is functional. The following applies: pre-emergence, read-out: GI. The method in brief: (§1)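 Glasshouse screen with pre- or postemergence application at 1.0 kg/ha. Result given as percent inhibition of plant growth; norflurazon and glyphosate used as controls.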

The test system of assay [2] is Stellaria media. The assay can be described thus: Herbicidal activity against Stellaria media assessed as growth inhibition at 1 kg/ha postemergence treatment by glasshouse test. In kind it is functional. Particulars: post-emergence, read-out: GI. The method in brief:
as §1

Another assay deals with Heliothis virescens. The experiment in a line: Insecticidal activity against Lepidoptera Heliothis virescens (tobacco budworm) assessed as mortality at 1000 ppm by leaf-disk assay. In kind it is functional, organism-based. Put shortly: (§2)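 Leaf-disk assay at 1000 ppm, three replicates. Plates kept 5–9 days in controlled-environment cabinets. Mortality judged against untreated wells: 99 for significant mortality, 0 otherwise. Values are the mean of three; thiamethoxam and indoxacarb used as positive controls.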

A further assay concerns Pythium dissimile. The experiment in a line: Fungicidal activity against Pythium dissimile assessed as inhibition of mycelia growth at 2 ppm. In kind it is functional, organism-based. Put shortly:
(§3)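 Mycelial growth test in 96-well plates: compound incorporated into artificial growth medium at 2 ppm, two replicates per rate. Each well scored 99 for complete, 55 for partial or 0 for no inhibition. Values are the mean across replicates; azoxystrobin and prochloraz used as positive controls.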

In a further assay the test system is Aphididae. The assay can be described thus: Insecticidal activity against Aphididae (aphids) assessed as mortality at 1000 ppm by leaf-disk assay. It counts as functional, organism-based. Put shortly:
as §2

The test system of assay [3] is Echinochloa crus-galli. The experiment in a line: Herbicidal activity against Echinochloa crus-galli (barnyard grass) at 1.5 kg/ha preemergence treatment measured after 10 days by glasshouse test. Particulars: pre-emergence, 240 h. It counts as functional. The method in brief:
(§4)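 Glasshouse pre/postemergence test, each treatment in triplicate. Above-ground fresh weight measured 10 days after treatment. Result expressed as percent inhibition versus control, from 0 (no control) to 100 (complete control); glyphosate used as positive control.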

In assay [4] the test system is Digitaria sanguinalis. The experiment in a line: Herbicidal activity against Digitaria sanguinalis (hairy crabgrass) assessed as growth inhibition at 1 kg/ha postemergence treatment by glasshouse test. It counts as functional. The following applies: post-emergence, read-out: GI. The method in brief:
as §1

For another assay, the system named is Botrytis cinerea. The experiment in a line: Fungicidal activity against Botryotinia fuckeliana assessed as inhibition of mycelia growth at 2 ppm. In kind it is functional, organism-based. Put shortly:
as §3

Assay [5] concerns Digitaria sanguinalis. The experiment in a line: Herbicidal activity against Digitaria sanguinalis (hairy crabgrass) assessed as growth inhibition at 1 kg/ha preemergence treatment by glasshouse test. It counts as functional. Particulars: pre-emergence, read-out: GI. The method in brief: as §1
Assay [6] concerns Amaranthus retroflexus. The assay can be described thus: Herbicidal activity against Amaranthus retroflexus assessed as growth inhibition at 1 kg/ha postemergence treatment by glasshouse test. In kind it is functional. The following applies: post-emergence, read-out: GI. Put shortly:
as §1

Assay [7] relates to Echinochloa crus-galli. The assay can be described thus: Herbicidal activity against Echinochloa crus-galli (barnyard grass) at 1.5 kg/ha postemergence treatment measured after 10 days by glasshouse test. Particulars: post-emergence, 240 h. In kind it is functional. The method in brief:
as §4

The test system of assay [8] is Stellaria media. The assay can be described thus: Herbicidal activity against Stellaria media assessed as growth inhibition at 1 kg/ha preemergence treatment by glasshouse test. It counts as functional. Particulars: pre-emergence, read-out: GI. Put shortly: as §1
A further assay relates to Fusarium graminearum. The assay can be described thus: Fungicidal activity against Fusarium graminearum assessed as inhibition of mycelia growth at 2 ppm. In kind it is functional, organism-based. The method in brief:
as §3

The subject of assay [9] is Brassica napus. The assay can be described thus: Herbicidal activity against Brassica napus (oilseed rape) at 1.5 kg/ha preemergence treatment measured after 10 days by glasshouse test. It counts as functional. The following applies: pre-emergence, 240 h. The method in brief: as §4
The test system of assay [10] is Lolium perenne. The experiment in a line: Herbicidal activity against Lolium perenne (perennial ryegrass) assessed as growth inhibition at 1 kg/ha postemergence treatment by glasshouse test. In kind it is functional. The following applies: post-emergence, read-out: GI. The method in brief: as §1
Assay [11] concerns Brassica napus. The experiment in a line: Herbicidal activity against Brassica napus (oilseed rape) at 1.5 kg/ha postemergence treatment measured after 10 days by glasshouse test. It counts as functional. The following applies: post-emergence, 240 h. The method in brief: as §4
Assay [12] relates to Lolium perenne. The experiment in a line: Herbicidal activity against Lolium perenne (perennial ryegrass) assessed as growth inhibition at 1 kg/ha preemergence treatment by glasshouse test. In kind it is functional. The following applies: pre-emergence, read-out: GI. The method in brief:
as §1

The next assay relates to Phytophthora infestans. The assay can be described thus: Fungicidal activity against Phytophthora infestans assessed as inhibition of mycelia growth at 200 ppm. It counts as functional, organism-based.
The subject of the next assay is Poa annua. The assay can be described thus: Herbicidal activity against Poa annua assessed as growth inhibition at 32 ppm by 96-well plate test. It counts as functional. The following applies: read-out: GI. The method in brief:
(§5)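 96-well plate herbicide screen: Arabidopsis thaliana at 10 ppm and Poa annua at 32 ppm, two replicates. Plates incubated seven days in a controlled-environment cabinet. Each replicate scored 0 (no visible effect) or 99 (herbicidal effect); values are the mean of the two. Atrazine used as reference.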

A further assay concerns Arabidopsis thaliana. The experiment in a line: Herbicidal activity against Arabidopsis thaliana assessed as growth inhibition at 10 ppm by 96-well plate test. In kind it is functional. The following applies: read-out: GI. Put shortly:
as §5

The next assay deals with Zymoseptoria tritici. The experiment in a line: Fungicidal activity against Zymoseptoria tritici assessed as inhibition of mycelia growth at 100 ppm. In kind it is functional, organism-based.
The next assay deals with Alternaria solani. The experiment in a line: Fungicidal activity against Alternaria solani assessed as inhibition of mycelia growth at 2 ppm. It counts as functional, organism-based. The method in brief: as §3
For the next assay, the system named is Uromyces viciae-fabae. The experiment in a line: Fungicidal activity against Uromyces viciae-fabae assessed as inhibition of mycelia growth at 100 ppm. In kind it is functional, organism-based. Put shortly: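 Leaf-piece assay on bean at 100 ppm, with compound applied before spore inoculation and two replicates. Each well scored 99 for complete inhibition, 55 for partial and 0 for none; value is the mean score across replicates.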

As usually defined, the inhibition is the share of the control response that was lost under treatment. Take `CSc1nc(NCc2ccc(F)cc2)nc(NC(C)C)n1`: the inhibition of growth at 1000 g/ha in the assay with Amaranthus retroflexus [1] is 100%; with Stellaria media [2] it was 100%; in the assay with Digitaria sanguinalis [4], 80%; with Digitaria sanguinalis [5], 0%; with Amaranthus retroflexus [6], 100%; in the assay on Stellaria media [8], 90%. In addition, the inhibition of growth at 1000 g/ha in the assay on Lolium perenne [10] is 80%; with Lolium perenne [12], 50%. Further, the mortality entry in the assay with Heliothis virescens and with Aphididae was “inactive” each time. Moreover, the inhibition result in the assay with Pythium dissimile, in the assay with Botrytis cinerea, in the assay with Fusarium graminearum, in the assay on Phytophthora infestans and in the assay with Zymoseptoria tritici was “inactive” each time. Besides, the inhibition at 1500 g/ha in the assay on Echinochloa crus-galli [3] came to 21.4%; in the assay with Echinochloa crus-galli [7], 100%; with Brassica napus [9] it was 100%; in the assay on Brassica napus [11] it was 100%. In addition, the inhibition of growth at 32 ppm in the assay on Poa annua turned out to be 0%. Further, the inhibition of growth at 10 ppm with Arabidopsis thaliana amounted to 99%.

Take `CSc1nc(NCc2ccc(Cl)nc2)nc(NC(C)C)n1`: the inhibition of growth at 1000 g/ha is 100% in the assay on Amaranthus retroflexus [1]; 100% in the assay on Stellaria media [2]; 90% in the assay with Digitaria sanguinalis [4]; 0% in the assay with Digitaria sanguinalis [5]; 70% in the assay on Amaranthus retroflexus [6]; 90% with Stellaria media [8]. Moreover, the inhibition of growth at 1000 g/ha with Lolium perenne [10] was determined as 50%; in the assay on Lolium perenne [12], 10%. Moreover, the mortality result in the assay on Heliothis virescens was “inactive”. The inhibition result in the assay on Pythium dissimile, in the assay with Fusarium graminearum, in the assay with Phytophthora infestans, with Alternaria solani and in the assay with Zymoseptoria tritici was “inactive” each time. The inhibition at 1500 g/ha with Echinochloa crus-galli [3] is 88.6%; in the assay on Echinochloa crus-galli [7], 88.6%; in the assay on Brassica napus [9], 100%; with Brassica napus [11], 100%. In the assay on Botrytis cinerea, the inhibition result is “Active”. Besides, the inhibition of growth at 32 ppm in the assay on Poa annua was determined as 0%. The inhibition of growth at 10 ppm in the assay with Arabidopsis thaliana worked out at 99%.

`CC(C)Nc1nc(Cl)nc(NCc2cc(-c3ccccc3)no2)n1`: the mortality result in the assay on Heliothis virescens was “Active”. Further, the inhibition entry in the assay with Pythium dissimile, in the assay on Fusarium graminearum, with Phytophthora infestans and in the assay on Alternaria solani was “inactive” each time. For the same compound, the mortality result in the assay on Aphididae was “inactive”. For the same compound, the inhibition at 1500 g/ha turned out to be 4.3% in the assay on Echinochloa crus-galli [3], 17.7% with Echinochloa crus-galli [7], 20.1% in the assay with Brassica napus [9] and 42.4% with Brassica napus [11].

As for `CC(C)Nc1nc(Cl)nc(NCC2CCCO2)n1` (centres undefined), the inhibition at 1500 g/ha in the assay on Echinochloa crus-galli [3] turned out to be 46.4%; with Echinochloa crus-galli [7], 41.3%; with Brassica napus [9] it was 100%; with Brassica napus [11], 100%.

In the case of `CC(C)Nc1nc(Cl)nc(NCc2cnc(Br)s2)n1`, the mortality result with Heliothis virescens and in the assay with Aphididae was “inactive” in each case. For the same compound, the inhibition result in the assay with Pythium dissimile, in the assay with Botrytis cinerea, in the assay with Uromyces viciae-fabae, in the assay on Fusarium graminearum, with Phytophthora infestans and in the assay on Alternaria solani was “inactive” in each case. For the same compound, the inhibition entry in the assay with Zymoseptoria tritici is “inactive”. The inhibition at 1500 g/ha in the assay on Echinochloa crus-galli [3] was found to be 11.3%; with Echinochloa crus-galli [7], 10.4%; with Brassica napus [9], 5.2%; in the assay with Brassica napus [11], 10%.

Regarding `CNc1cnn(-c2cccc(C(F)(F)F)c2)c(=O)c1Cl` [NORFLURAZONE], the inhibition of growth at 32 ppm in the assay with Poa annua was 99%. In addition, the inhibition of growth at 10 ppm in the assay on Arabidopsis thaliana amounted to 99%.

As to `CCNc1nc(NC(C)C)nc(SC)n1` [AMETRYNE], the inhibition of growth at 1000 g/ha stood at 100% in the assay with Amaranthus retroflexus [1]; 100% in the assay with Stellaria media [2]; 100% with Digitaria sanguinalis [4]; 90% with Digitaria sanguinalis [5]; 100% in the assay with Amaranthus retroflexus [6]; 90% with Stellaria media [8]. For the same compound, the inhibition of growth at 1000 g/ha in the assay with Lolium perenne [10] amounted to 100%; in the assay on Lolium perenne [12], 90%. In addition, the mortality entry in the assay with Heliothis virescens and in the assay with Aphididae was “inactive” each time. In addition, the inhibition entry in the assay on Pythium dissimile, in the assay with Fusarium graminearum, with Phytophthora infestans, in the assay on Alternaria solani and in the assay on Zymoseptoria tritici was “inactive” in each case. Further, the inhibition at 1500 g/ha in the assay on Echinochloa crus-galli [3], in the assay on Echinochloa crus-galli [7], in the assay with Brassica napus [9] and in the assay with Brassica napus [11] was 100% each time. In the assay with Poa annua, the inhibition of growth at 32 ppm came out at 0%. The inhibition of growth at 10 ppm with Arabidopsis thaliana was 99%.

With `CCNc1nc(Cl)nc(NC(C)C)n1` [ATRAZINE], the inhibition of growth at 1000 g/ha in the assay on Amaranthus retroflexus [1] came out at 100%; in the assay with Stellaria media [2] it was 100%; with Digitaria sanguinalis [4], 70%; in the assay with Digitaria sanguinalis [5] it was 0%; with Amaranthus retroflexus [6], 100%; in the assay on Stellaria media [8], 90%. Besides, the inhibition of growth at 1000 g/ha in the assay on Lolium perenne [10] is 100%; in the assay with Lolium perenne [12], 80%. Besides, the mortality result with Heliothis virescens was “inactive”. The inhibition entry with Pythium dissimile, in the assay with Botrytis cinerea, with Fusarium graminearum, in the assay with Phytophthora infestans and in the assay on Alternaria solani was “inactive” each time. Moreover, the inhibition at 1500 g/ha in the assay on Echinochloa crus-galli [3], in the assay on Echinochloa crus-galli [7], with Brassica napus [9] and with Brassica napus [11] was 100% each time. Besides, in the assay on Poa annua, the inhibition of growth at 32 ppm came out at 0%. Also, in the assay on Arabidopsis thaliana, the inhibition of growth at 10 ppm is 99%.

In the case of `CSc1nc(NCc2cnc(Br)s2)nc(NC(C)C)n1`, the inhibition at 1500 g/ha with Echinochloa crus-galli [3] turned out to be 74.6%; in the assay with Echinochloa crus-galli [7] it was 92%; in the assay on Brassica napus [9], 87.1%; in the assay on Brassica napus [11], 100%.

On to `O=C(O)CNCP(=O)(O)O` [GLYPHOSATE], for which the inhibition of growth at 1000 g/ha in the assay with Amaranthus retroflexus [1] was determined as 90%; in the assay on Stellaria media [2], 80%; with Digitaria sanguinalis [4], 90%; in the assay with Digitaria sanguinalis [5], 0%; in the assay on Amaranthus retroflexus [6] it was 90%; in the assay with Stellaria media [8], 0%. Besides, the inhibition of growth at 1000 g/ha amounted to 80% in the assay on Lolium perenne [10] and 0% with Lolium perenne [12].
